One experiment has as its target Adenosine receptor A2a (Homo sapiens, UniProt P29274). The experiment is described as follows: Affinity for A2a receptor by displacement of [3H]-CGS- 21680 from human striatum. A general note: Loss of bound radioactivity is the signal in a displacement assay; it reports binding, not function.
The target of a further experiment is T1, Adenosine receptor A1 (Homo sapiens, UniProt P30542).
T1 sequence (P30542 whole entry): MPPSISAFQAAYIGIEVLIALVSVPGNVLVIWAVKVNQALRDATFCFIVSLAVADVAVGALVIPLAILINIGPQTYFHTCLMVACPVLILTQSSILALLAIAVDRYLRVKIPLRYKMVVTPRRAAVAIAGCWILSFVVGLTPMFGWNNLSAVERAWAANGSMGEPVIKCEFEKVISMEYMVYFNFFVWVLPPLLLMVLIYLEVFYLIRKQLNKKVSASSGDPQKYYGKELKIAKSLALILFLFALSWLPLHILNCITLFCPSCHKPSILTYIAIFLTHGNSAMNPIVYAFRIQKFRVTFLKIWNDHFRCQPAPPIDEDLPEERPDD
The experiment is described as follows: Affinity for Adenosine A1 receptor by displacement of [3H]DPCPX from human cerebral cortex. Format: tissue-based. An outline of the steps: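 Membranes from human cerebral cortex; competition against [3H]DPCPX. IC50 fitted by non-linear least squares and converted to Ki via Cheng–Prusoff; means ± SE of three experiments.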

A further experiment has as its target T2, Adenosine receptor A3 (Homo sapiens, UniProt P0DMS8).
T2 sequence (P0DMS8 whole entry): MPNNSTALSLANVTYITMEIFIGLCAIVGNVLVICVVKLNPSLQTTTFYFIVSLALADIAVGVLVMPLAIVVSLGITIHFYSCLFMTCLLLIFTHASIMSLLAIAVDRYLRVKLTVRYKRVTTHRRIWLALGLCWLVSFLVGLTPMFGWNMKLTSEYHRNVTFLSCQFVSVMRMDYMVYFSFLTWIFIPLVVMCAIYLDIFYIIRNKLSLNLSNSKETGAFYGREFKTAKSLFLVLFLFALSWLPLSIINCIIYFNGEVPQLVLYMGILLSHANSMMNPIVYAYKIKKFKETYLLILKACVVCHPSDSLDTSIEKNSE
Briefly: Displacement of [125I]AB-MECA from human Adenosine A3 receptor expressed in CHO cells. Format: cell-based.

Chain of Adenosine receptor A2a (P29274 whole entry): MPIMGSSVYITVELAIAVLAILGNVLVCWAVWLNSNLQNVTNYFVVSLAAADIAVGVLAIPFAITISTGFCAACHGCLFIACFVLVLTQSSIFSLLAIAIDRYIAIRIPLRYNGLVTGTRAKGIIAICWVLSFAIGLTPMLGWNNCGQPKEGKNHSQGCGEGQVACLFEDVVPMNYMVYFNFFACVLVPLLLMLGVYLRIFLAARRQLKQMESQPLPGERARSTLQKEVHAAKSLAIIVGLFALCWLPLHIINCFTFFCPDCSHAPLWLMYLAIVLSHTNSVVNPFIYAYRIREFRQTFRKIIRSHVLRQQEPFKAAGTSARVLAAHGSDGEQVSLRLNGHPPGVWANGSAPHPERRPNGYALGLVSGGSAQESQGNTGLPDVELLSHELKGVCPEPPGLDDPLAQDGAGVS

Regarding `CCNC(=O)[C@H]1OC(n2cnc3c(NCCCCCCNc4ccc([N+](=O)[O-])c5nonc45)ncnc32)[C@H](O)[C@@H]1O` (stereo not given in full), the Ki was 6.08 µM at Adenosine receptor A2a, > 10 µM at Adenosine receptor A1 and 0.0236 µM on Adenosine receptor A3.
The corresponding values for `CCNC(=O)[C@H]1OC(n2cnc3c(NCCCCNc4ccc([N+](=O)[O-])c5nonc45)ncnc32)[C@H](O)[C@@H]1O` (stereo not given in full) are > 10 µM, > 10 µM and 0.381 µM.
Take `CCNC(=O)[C@H]1OC(n2cnc3c(NCCNc4ccc([N+](=O)[O-])c5nonc45)ncnc32)[C@H](O)[C@@H]1O` (stereo not given in full): the Ki at Adenosine receptor A2a was 6.75 µM; on Adenosine receptor A1, > 10 µM; on Adenosine receptor A3 it was 0.0558 µM.
With `CCNC(=O)[C@H]1OC(n2cnc3c(NCCCCCCCCNc4ccc([N+](=O)[O-])c5nonc45)ncnc32)[C@H](O)[C@@H]1O` (stereo not given in full), the Ki stood at 5.1 µM at Adenosine receptor A2a, 3.48 µM at Adenosine receptor A1 and 0.00744 µM at Adenosine receptor A3.
For `CCNC(=O)[C@H]1OC(n2cnc3c(NCCCCCCCCCCNc4ccc([N+](=O)[O-])c5nonc45)ncnc32)[C@H](O)[C@@H]1O` (stereo not given in full), the inhibition constant (Ki) was 6.1 µM on Adenosine receptor A2a, 6.35 µM at Adenosine receptor A1 and 0.0281 µM at Adenosine receptor A3.

For orientation: Ki means the equilibrium dissociation constant of an inhibitor or competing ligand from its target.

The record behind these values is ChEMBL document CHEMBL1133855 (Bioorg Med Chem Lett, 2001).
